We go through eleven molecules from ChEMBL document CHEMBL3228039, “Synthesis and evaluation of the antiovulatory activity of a variety of melatonin analogues” (J Med Chem, 1979).

In data set [1] the test system is Rattus norvegicus. Kind of data set: Antiovulatory activity in Sprague-Dawley rat assessed as blockage of luteinizing hormone surge by measuring reduction in ovulation at 8 mg/kg, po by microscopic analysis. The arrangement: dose 8 mg/kg. In kind it is functional, organism-based. In short, it runs like this:
(§1)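 Female rats (270-300 g) with at least two consecutive 4-day estrus cycles, tracked by daily vaginal smears, were used on the day of proestrus. A single dose was given at 1200 h, either iv in 50% Me2SO or orally in PEG 400. Controls received vehicle only. Rats were killed on the day of estrus, and oviducts were examined microscopically for ova. Absence of ova was scored as ovulation blocked.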

For data set [2], the system named is Rattus norvegicus. Kind of data set: Antiovulatory activity in Sprague-Dawley rat assessed as blockage of luteinizing hormone surge by measuring reduction in ovulation at 8 mg/kg, iv by microscopic analysis. In kind it is functional, organism-based. The arrangement: dose 8 mg/kg. In short, it runs like this:
as §1

Data set [3] has as its system Rattus norvegicus. Kind of data set: Antiovulatory activity in Sprague-Dawley rat assessed as blockage of luteinizing hormone surge by measuring reduction in ovulation at 4 mg/kg, po by microscopic analysis. More on the design: dose 4 mg/kg. The class given is functional, organism-based. In short, it runs like this:
as §1

In data set [4] the test system is Rattus norvegicus. The data set can be described thus: Antiovulatory activity in Sprague-Dawley rat assessed as blockage of luteinizing hormone surge by measuring reduction in ovulation at 4 mg/kg, iv by microscopic analysis. The class given is functional, organism-based. More on the design: dose 4 mg/kg. In a few lines:
as §1

The test system of data set [5] is Rattus norvegicus. Kind of data set: Antiovulatory activity in Sprague-Dawley rat assessed as blockage of luteinizing hormone surge by measuring reduction in ovulation at 5 mg/kg, po by microscopic analysis. The class given is functional, organism-based. More on the design: dose 5 mg/kg. In a few lines:
as §1

The species named for another data set is Xenopus laevis. The data set can be described thus: Melatonin-like activity in tadpole by blanching test. The class given is functional, organism-based.
Data set [6] in a line: Half life in serum (unknown origin) after first 2 hrs post iv dose. In kind it is ADME, organism-based.
Data set [7] can be described thus: Half life in rat plasma after 30 mins. The class given is ADME, cell-free.
The nature of data set [8]: Half life in rat plasma after 2 hrs. The class given is ADME, cell-free.

Calls of active or inactive are those of the source. The rule behind the calls is not given here.

As to `CC(=O)NCCc1c[nH]c2ccc(OC3CCCC3)cc12`, the result in the data set with Rattus norvegicus [1] was Active.
Take `CC(=O)NCCc1c[nH]c2ccc(OC(C)=O)cc12`: the result in the data set on Rattus norvegicus [1] and in the data set on Rattus norvegicus [2] was Active.
Consider `CCC(=O)NCCc1c[nH]c2cc(Cl)c(OC)cc12`, for which, in the data set with Rattus norvegicus [3], the outcome was inactive.
Consider `COc1cc2c(CCNC(=O)C34CC5CC(CC(C5)C3)C4)c[nH]c2cc1Cl`, for which, in the data set on Rattus norvegicus [1], the result was Active.
For `COc1cc2c(CCNC(C)=O)c[nH]c2cc1Cl`, the outcome in the data set with Rattus norvegicus [4] and in the data set on Rattus norvegicus [5] was inactive. Further, the outcome in the data set filed under Xenopus laevis was Active. The molecule also yielded a half-life in data set [6] of 27 min.
In the case of `COc1ccc2c(c1)c(CCNC(C)=O)cn2C`, the result in the data set with Rattus norvegicus [1] was Active.
On the same count and under the same terms, the result for `CCOc1ccc2[nH]cc(CCNC(C)=O)c2c1` reads “Active”.
With `COc1ccc2[nH]cc(CCNC(C)=O)c2c1` [MELATONIN], the half-life in data set [7] is 15 min; in [8] it was 12 min; in data set [6] it was > 12 min.
Take `COc1ccc2[nH]cc(CCNC(C)=O)c2c1Cl`: the result in the data set on Rattus norvegicus [1] was Active.
On the same count and under the same terms, to `COc1cc2c(CCNC(C)=O)c[nH]c2cc1C` belongs “Active”.
In the case of `CC(=O)NCCc1c[nH]c2ccc(O)cc12`, the result with Rattus norvegicus [1] and with Rattus norvegicus [2] was Active.
